RAD52 anneal inh – RAD52 DNA annealing inhibitors, primary screen, biochemical, FRET, single point, set 2; inhibition, % at 18.7 µM; DNA repair protein RAD52 homolog (Homo sapiens), P43351; recombinant RAD52 DNA annealing, FRET fluorescence; hit rate 0.46% among 360,000;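 active = every replicate showing at least 50% inhibition; inconclusive = mean inhibition at least 50% but not in every replicate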
Target sequence (P43351 whole entry, looked up): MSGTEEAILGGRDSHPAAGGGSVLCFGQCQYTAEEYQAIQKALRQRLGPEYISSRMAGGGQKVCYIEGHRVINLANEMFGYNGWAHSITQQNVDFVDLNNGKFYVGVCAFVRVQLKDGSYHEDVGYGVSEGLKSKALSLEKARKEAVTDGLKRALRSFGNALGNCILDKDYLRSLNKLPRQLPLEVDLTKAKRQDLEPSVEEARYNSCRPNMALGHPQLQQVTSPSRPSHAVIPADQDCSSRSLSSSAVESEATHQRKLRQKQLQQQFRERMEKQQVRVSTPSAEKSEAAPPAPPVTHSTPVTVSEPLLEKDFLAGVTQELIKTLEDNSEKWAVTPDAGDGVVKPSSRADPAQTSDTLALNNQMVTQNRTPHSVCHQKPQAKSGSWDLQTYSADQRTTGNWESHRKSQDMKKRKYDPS
RAD54 inh – inhibitors of human RAD54 branch migration, primary screen, biochemical, fluorescence, single point. RAD54 Holliday junction branch migration, FAM/BHQ fluorescence. inhibition, % at 10.4 µM. hit rate 0.14% among 360,000;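 active = mean normalized replicate activity at least 40 and at least half of replicates scoring 40 or more; inconclusive = only one of the two criteria met; inactive = mean below 40 and under half of replicates reaching 40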;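 also: 0% = median of neutral control wells and 100% = median of positive control wells; inhibitors cause a drop in the FAM fluorescence signal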
AF4-AF9 inh – inhibitors of AF4 peptide binding to AF9, primary screen, biochemical, AlphaScreen, biotin-AF4 peptide, FLAG-AF9, single point; AID 651704, 2012; inhibition, % at 10 µM; hit rate 0.47% among 350,000; Protein AF-9 (Homo sapiens), P42568;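 active = every replicate reaching a set inhibition limit, whatever the replicate mean, cut at about 25% in these data; inconclusive = mean inhibition reaches that limit but some replicates miss it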;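 also: 0% = plate neutral control median and 100% = total signal loss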
dFosB act-1 – activators of delta FosB homodimer, primary screen, biochemical, fluorescence polarization, TAMRA-CDK5 oligo, single point; activation, % at 25 µM; purified delta FosB; percent of positive-control signal above neutral wells; Protein FosB (Mus musculus), P13346; hit rate 0.99% among 340,000; AID 493131, 2011;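 active = mean activation above about 17%, with every replicate also reaching it, limit read from the data, passing the limit was not always enough; inconclusive = only one of the two conditions met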
S100A4 MyoIIA – inhibitors of S100A4-myosin IIA peptide binding, primary screen, biochemical, fluorescence polarization, TAMRA-MyoIIA peptide | inhibition, % at 10.7 µM | hit rate 0.14% among 360,000 | Protein S100-A4 (Homo sapiens), P26447;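 active = mean inhibition of at least 70% across replicates, with every replicate also reaching that level; inconclusive = mean inhibition reaches 70% but some replicates fall short; inactive = mean inhibition below 70%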
Target sequence (P26447 whole entry, looked up): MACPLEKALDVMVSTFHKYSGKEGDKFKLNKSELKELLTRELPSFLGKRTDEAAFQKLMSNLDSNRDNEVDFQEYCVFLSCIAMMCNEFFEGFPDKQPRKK
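Material: S100A4 monomer protein | Medium: HEPES pH 7.2 with CaCl2, KCl, NaCl, DTT, Triton | Reagent: Labelled myosin peptide probe, 5 nM | Doses: One dose per compound | Times: 5 min incubation before reading | Benchmarks: Neutral control DMSO, positive control TFP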
dFosB act-2 – activators of mouse delta FosB DNA binding, confirmation, biochemical, fluorescence polarization, TAMRA-CDK5 oligo, cherry-picked samples; shares compounds with dFosB act-1; purified delta FosB; normalised: neutral wells 0, positive control 100; activation, % at 24.9 µM; 2,400 tested, under 10 active; AID 588690, 2011;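 active = highest replicate activation at or above 34% and every replicate reaching that threshold; inconclusive = meets only one of the two criteria; inactive = meets neither criterion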;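 also: higher polarization means more probe DNA bound by delta FosB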
An asterisk follows results filed as active; ? = inconclusive; . = not tested or not shown. A selection: hits, their analogues and other compounds. The true share with any hit is near 1.5%.

SMILES	RAD52 anneal inh	RAD54 inh	AF4-AF9 inh	dFosB act-1	S100A4 MyoIIA	dFosB act-2
Cc1ccc(-c2cnc3c(c2)C(=O)N([C@H](C)CO)C[C@H](C)[C@@H](CN(C)C(=O)CN(C)C)O3)cc1	-0.3	3.4	-1.7	.	3.1	.
COc1ccc(CCn2c(SCC(=O)Nc3cc(C)on3)nc3ccsc3c2=O)cc1OC	.	0.7	.	23.3*	.	4.0
CCCc1cn(CC[C@@H]2CC[C@H](NC(=O)C3CCCC3)[C@@H](CO)O2)nn1	5.4	7.0	-0.3	.	31.9	.
Cc1noc(C)c1NC(=O)Nc1ccc2c(c1)C(=O)N([C@@H](C)CO)C[C@@H](C)[C@H](CN(C)C(=O)Nc1ccc(C(F)(F)F)cc1)O2	-9.9	-0.5	-1.3	.	15.3	.
COC(=O)c1ccc(NC(=O)C(=O)c2c[nH]c3ccccc23)cc1	-21.5	-3.5	2.9	71.8*	10.2	7.0
O=c1cc(CSc2nnnn2-c2ccccc2)nc(Nc2ccc(F)cc2)[nH]1	.	10.6	.	25.7*	.	-7.4
CN(CCc1ccccc1)C(=O)c1ccc(NC(=O)Cc2cccc(NC(=O)C3CCN(C(=O)C4CCCC4)CC3)c2)cc1	-2.5	6.8	3.2	-6.8	0.7	.
COc1ccc(-c2ccc3c(c2)[C@@H]2[C@@H](CCN2C(=O)c2ccncc2)[C@@H](CO)N3C)cc1	14.7	8.5	-4.6	.	5.2	.
O=C(Nc1cccc([N+](=O)[O-])c1)c1cccc(C(=O)Nc2cccc([N+](=O)[O-])c2)c1	0.0	-8.4	-0.2	33.7*	3.0	-1.4
CNC[C@@H]1Oc2ccc(NC(=O)NC(C)C)cc2C(=O)N([C@H](C)CO)C[C@H]1C	-6.1	0.6	0.2	.	-46.7	.
O=C(C[C@H]1C/C=C\CC[C@H](Cc2ccc(F)cc2)C(=O)O[C@H](c2ccccc2)CNC1=O)N[C@H](CO)Cc1ccccc1	-4.6	1.0	-1.8	48.0*	-7.0	0.3
COc1ccccc1C1c2[nH]c3ccccc3c2CCN1Cc1cnc(C)s1 (stereo unspecified)	-33.0	2.3	3.2	0.5	-6.7	.
COc1ccccc1S(=O)(=O)N1[C@@H]2CNC[C@H]1C2c1ccc(/C=C/c2ccccc2)cc1 (stereo partly specified)	32.7	.	17.6	.	-13.5	.
COc1ccc(O)c(C(=O)c2cnn(C(=O)c3cccc(S(=O)(=O)N(C)C)c3)c2)c1	3.9	-1.2	-6.7	36.7*	-3.6	1.2
CC(C)CC(NC(=O)C(Cc1ccc(OCc2ccccc2)cc1)NC(=O)OC(C)(C)C)C(N)=O (stereo unspecified)	.	-2.4	.	29.8*	.	1.0
CCCCn1c(N)c(N(CCC(C)C)C(=O)c2cccc(N3C(=O)c4ccccc4C3=O)c2)c(=O)[nH]c1=O	-11.1	9.7	1.0	21.8*	0.5	-1.4
Nc1nc(SCC(=O)NCc2ccc(F)cc2)[nH]c(=O)c1NC(=O)c1ccc(Cl)cc1	.	.	.	33.0*	.	4.8
Cc1ccc(O)c(C(=O)c2cc(C#N)c3nc4ccccc4n3c2)c1	-26.7	.	-2.8	24.0*	1.5	7.9
Cc1ccc(C(C)C)c(OCC(=O)Nc2sc3c(c2C#N)CC(C)(C)NC3(C)C)c1	.	8.4	.	1.4	.	.
Cc1ccc(NC(=O)Cn2c(=O)n(Cc3ccco3)c(=O)c3ccccc32)c(C)c1	.	-0.3	.	32.2*	.	1.8
COc1ccc(C(=O)Cn2cnc3ccc(Cl)cc3c2=O)cc1F	-19.0	-15.1	-3.2	26.0*	-2.6	0.3
COc1ccccc1NC(=O)Nc1nnc(CC(=O)Nc2cccc(C)c2)s1	-26.1	.	-15.0	31.6*	-0.6	4.5
COc1ccc(CN(C)C[C@@H]2OCCCC[C@H](C)Oc3ccc(NC(=O)Nc4ccc(C(F)(F)F)cc4)cc3C(=O)N([C@@H](C)CO)C[C@@H]2C)cc1	46.0	-0.9	8.3	.	6.8	.
Cc1ccc(NC(=O)CC2=NC(=O)C(CC(=O)Nc3ccccc3F)S2)cc1 (stereo unspecified)	-11.9	11.7	-26.9	45.8*	6.0	3.9
CC1CCc2sc(C(=O)N/N=C/c3ccc([N+](=O)[O-])cc3)cc2C1 (stereo unspecified)	.	6.6	.	16.8*	.	-2.1
SMILES	RAD52 anneal inh	RAD54 inh	AF4-AF9 inh	dFosB act-1	S100A4 MyoIIA	dFosB act-2
O=C(Cc1c(Cl)cccc1Cl)NCCc1ccc(Cl)cc1	.	-0.5	.	20.1*	.	0.4
CCc1cccc(C)c1NC(=O)CC(C)(C)CC(=O)O	6.5	.	-1.7	-0.9	0.9	.
c1ccc(CNCCC(Cc2ccccc2)c2ccco2)cc1 (stereo unspecified)	-19.7	4.5	6.0	-5.4	-12.7	.
C[C@H](CO)N1C[C@H](C)[C@H](CN(C)Cc2ccc(-c3ccccc3)cc2)Oc2ccc(NS(=O)(=O)c3ccc(Cl)cc3)cc2C1=O	-17.8	-1.2	0.5	.	1.1	.
Cc1ccc(CNC(=O)C2CCN(C(=O)Nc3ccccc3)CC2)cc1	0.1	3.7	-40.9	3.9	-0.3	.
COc1ccc2c3c(n(C)c2c1)[C@@H](CO)N(C(=O)C1CC1)CC31CCN(C)CC1	14.1	.	-8.0	.	2.1	.
C[C@@H]1CN([C@H](C)CO)C(=O)c2c(c3ccccc3n2C)-c2ccccc2CO[C@H]1CN(C)Cc1ccc2c(c1)OCO2	2.1	.	7.6	.	-8.3	.
Cc1cccc(C(=O)OCC(=O)c2c(C)[nH]c3ccccc23)c1O	-14.4	-0.3	1.5	27.8*	1.9	0.0
Cc1cccc2sc(N(CCN(C)C)C(=O)c3cc(Cl)sc3Cl)nc12	.	-5.9	.	-2.5	.	.
Cc1ccc(NC(=O)CSc2nnc(NC(=O)C3CC3)s2)cc1	3.6	9.2	-3.2	31.1*	-2.9	0.5
O=C(C1CC1)N1C[C@@H]2[C@H](c3ccccc31)[C@@H](CO)N2S(=O)(=O)c1ccccc1	-2.7	4.4	0.0	.	7.8	.
CCOc1ccc(CCNC(=O)c2nnn(CC(=O)Nc3c(C)cc(C)cc3C)c2N)cc1OCC	-3.0	1.5	1.8	28.7*	-5.5	2.2
O=C(/C=C/c1ccc(Cl)cc1)Nc1nccs1	-26.1	.	0.0	22.9*	-10.0	-0.2
COc1ccc(CN(C)C[C@H]2Oc3ccc(NS(=O)(=O)c4c(C)noc4C)cc3CC(=O)N([C@H](C)CO)C[C@@H]2C)cc1	1.2	.	3.3	.	3.3	.
OC[C@@H]1[C@H](c2ccc(C3=CCCCC3)cc2)[C@@H]2CN(CCC(F)(F)F)CCCCN12	29.4	3.8	14.8	.	-3.6	.
COc1ccc(/C=N/n2c(=O)[nH]c3c([nH]c4ccc(Br)cc43)c2=O)cc1CN1CCOCC1	.	11.6	.	28.3*	.	3.4
COc1ccc(CCNC(=O)c2nnn(CC(=O)Nc3c(C)cc(C)cc3C)c2N)cc1OC	-8.0	11.2	0.8	80.5*	-4.9	3.3
COc1ccc(CN(C)C[C@@H]2OCCCC[C@H](C)Oc3ccc(NC(=O)Nc4ccccc4)cc3C(=O)N([C@H](C)CO)C[C@@H]2C)cc1	.	4.2	.	.	.	.
